Measured values published in ChEMBL document CHEMBL1914299, “Synthesis and antitumor activity of β-carboline 3-(substituted-carbohydrazide) derivatives” (Bioorg Med Chem, 2011).
pIC50: −log10 of the molar value.

Legend:
Type in all cases: functional, cell-based
[1] = tested on: UACC-62; assay: Antitumor activity against human UACC62 cells by SRB colorimetric assay
Procedure, shortened: (§1)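 NCI sulforhodamine B colorimetric growth assay in 96-well plates. Each compound tested at four concentrations in 10-fold dilutions. Doxorubicin as positive control. IC50 taken from concentration–response curves as the concentration giving 50% reduction in cell growth versus untreated control cells.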

[2] = Antitumor activity against human PCO3 cells by SRB colorimetric assay; procedure, shortened: as §1
[3] = tested on: K562; assay: Antitumor activity against human K562 cells by SRB colorimetric assay; procedure, shortened: as §1
[4] = tested on: MCF7; assay: Antitumor activity against human MCF7 cells by SRB colorimetric assay; procedure, shortened: as §1
[5] = tested on: HT-29; assay: Antitumor activity against human HT-29 cells by SRB colorimetric assay; procedure, shortened: as §1
[6] = tested on: 786-0; assay: Antitumor activity against human 786-0 cells by SRB colorimetric assay; procedure, shortened: as §1
[7] = tested on: NCI-H460; assay: Antitumor activity against human NCI-H460 cells by SRB colorimetric assay; procedure, shortened: as §1
[8] = tested on: OVCAR; assay: Antitumor activity against human OVCAR cells by SRB colorimetric assay; procedure, shortened: as §1

Structure (SMILES)	pIC50 [3]	pIC50 [4]	pIC50 [5]	pIC50 [6]	pIC50 [7]	pIC50 [8]	pIC50 [1]	pIC50 [2]
CC(C)=NNC(=O)c1cc2c([nH]c3ccccc32)c(-c2ccc([N+](=O)[O-])cc2)n1	< 4.00	< 4.00	< 4.00	< 4.00	< 4.00	< 4.00	< 4.00	< 4.00
O=C(NN=C1CCCCC1)c1cc2c([nH]c3ccccc32)c(-c2ccccc2)n1	4.25	4.49	4.33	< 4.00	4.16	4.11	4.51	4.56
COc1ccc(-c2nc(C(=O)NN=C3CCCCC3)cc3c2[nH]c2ccccc23)cc1	4.99	5.04	4.86	4.73	4.70	4.89	4.93	4.99
O=C(N/N=C/c1ccc([N+](=O)[O-])cc1)c1cc2c([nH]c3ccccc32)c(-c2ccccc2)n1	5.37	4.67	4.82	4.53	5.29	4.84	5.32	5.07
Cn1c2ccccc2c2cc(C(=O)N/N=C/c3ccccc3Cl)nc(-c3ccccc3)c21	< 4.00	< 4.00	< 4.00	< 4.00	< 4.00	< 4.00	< 4.00	< 4.00
COc1ccc(/C=N/NC(=O)c2cc3c([nH]c4ccccc43)c(-c3ccc(OC)cc3)n2)cc1	< 4.00	4.15	< 4.00	< 4.00	4.45	< 4.00	4.04	< 4.00
O=C(NN=C1CCCCC1)c1cc2c([nH]c3ccccc32)c(-c2cccc([N+](=O)[O-])c2)n1	4.06	< 4.00	< 4.00	< 4.00	< 4.00	< 4.00	< 4.00	< 4.00
O=C(N/N=C/c1ccccc1Cl)c1cc2c([nH]c3ccccc32)c(-c2cccc([N+](=O)[O-])c2)n1	4.17	4.85	4.81	4.77	4.54	< 4.00	4.45	4.78
COc1ccc(-c2nc(C(=O)NN=C3CCCC3)cc3c2[nH]c2ccccc23)cc1	< 4.00	< 4.00	< 4.00	< 4.00	< 4.00	< 4.00	4.12	< 4.00
O=C(N/N=C/c1ccccc1Cl)c1cc2c([nH]c3ccccc32)c(-c2ccc([N+](=O)[O-])cc2)n1	5.20	4.74	5.41	5.56	4.42	5.34	5.60	4.74
CN(C)c1ccc(/C=N/NC(=O)c2cc3c4ccccc4n(C)c3c(-c3cccc([N+](=O)[O-])c3)n2)cc1	< 4.00	< 4.00	< 4.00	5.91	< 4.00	< 4.00	< 4.00	< 4.00
COc1ccc(/C=N/NC(=O)c2cc3c([nH]c4ccccc43)c(-c3ccccc3)n2)cc1	4.84	4.96	4.41	< 4.00	4.23	5.00	4.18	4.23
O=C(N/N=C/c1ccc([N+](=O)[O-])cc1)c1cc2c([nH]c3ccccc32)c(-c2ccc([N+](=O)[O-])cc2)n1	< 4.00	< 4.00	< 4.00	< 4.00	< 4.00	< 4.00	< 4.00	< 4.00
COc1ccc(-c2nc(C(=O)NN=C3CCCC3)cc3c2[nH]c2ccccc23)cc1O	< 4.00	< 4.00	–	4.01	< 4.00	< 4.00	< 4.00	< 4.00
CN(C)c1ccc(/C=N/NC(=O)c2cc3c([nH]c4ccccc43)c(-c3ccc(O)cc3)n2)cc1	< 4.00	< 4.00	< 4.00	< 4.00	4.16	5.90	4.05	–
COc1ccc(/C=N/NC(=O)c2cc3c([nH]c4ccccc43)c(-c3ccc(O)cc3)n2)cc1	4.06	< 4.00	4.02	4.21	5.01	6.43	5.41	–
CN(C)c1ccc(-c2nc(C(=O)NN=C3CCCCC3)cc3c2[nH]c2ccccc23)cc1	< 4.00	< 4.00	–	< 4.00	< 4.00	< 4.00	< 4.00	< 4.00

More lines, main results first:

pIC50 [3]	pIC50 [4]	pIC50 [5]	pIC50 [6]	pIC50 [7]	pIC50 [8]	Structure (SMILES)	pIC50 [1]	pIC50 [2]
< 4.00	< 4.00	< 4.00	< 4.00	< 4.00	< 4.00	CN(C)c1ccc(/C=N/NC(=O)c2cc3c([nH]c4ccccc43)c(-c3ccc([N+](=O)[O-])cc3)n2)cc1	< 4.00	< 4.00
< 4.00	< 4.00	< 4.00	< 4.00	< 4.00	< 4.00	CC(C)=NNC(=O)c1cc2c([nH]c3ccccc32)c(-c2cccc([N+](=O)[O-])c2)n1	< 4.00	< 4.00
< 4.00	< 4.00	< 4.00	< 4.00	< 4.00	< 4.00	COc1ccc(-c2nc(C(=O)N/N=C/c3ccc([N+](=O)[O-])cc3)cc3c2[nH]c2ccccc23)cc1	< 4.00	< 4.00
< 4.00	4.12	< 4.00	< 4.00	< 4.00	4.12	CN(C)c1ccc(/C=N/NC(=O)c2cc3c([nH]c4ccccc43)c(-c3ccccc3)n2)cc1	4.06	4.06
4.87	4.65	4.26	< 4.00	4.09	< 4.00	CN(C)c1ccc(-c2nc(C(=O)NN=C3CCCC3)cc3c2[nH]c2ccccc23)cc1	4.73	4.69
5.43	4.91	5.41	5.02	< 4.00	4.29	O=C(N/N=C/c1ccc([N+](=O)[O-])cc1)c1cc2c([nH]c3ccccc32)c(-c2ccc(O)cc2)n1	5.35	4.89
< 4.00	< 4.00	< 4.00	< 4.00	< 4.00	< 4.00	O=C(NN=C1CCCC1)c1cc2c([nH]c3ccccc32)c(-c2cccc([N+](=O)[O-])c2)n1	< 4.00	< 4.00
< 4.00	5.13	4.70	4.93	4.86	4.95	O=C(NN=C1CCCC1)c1cc2c([nH]c3ccccc32)c(-c2ccccc2Cl)n1	4.93	4.82
